Data published in BindingDB's records for doi:10.1021/jm950716i (Cortech, 1996).

Biological target: T1, B2 bradykinin receptor (Rattus norvegicus, UniProt P25023)
T1 sequence (P25023 whole entry): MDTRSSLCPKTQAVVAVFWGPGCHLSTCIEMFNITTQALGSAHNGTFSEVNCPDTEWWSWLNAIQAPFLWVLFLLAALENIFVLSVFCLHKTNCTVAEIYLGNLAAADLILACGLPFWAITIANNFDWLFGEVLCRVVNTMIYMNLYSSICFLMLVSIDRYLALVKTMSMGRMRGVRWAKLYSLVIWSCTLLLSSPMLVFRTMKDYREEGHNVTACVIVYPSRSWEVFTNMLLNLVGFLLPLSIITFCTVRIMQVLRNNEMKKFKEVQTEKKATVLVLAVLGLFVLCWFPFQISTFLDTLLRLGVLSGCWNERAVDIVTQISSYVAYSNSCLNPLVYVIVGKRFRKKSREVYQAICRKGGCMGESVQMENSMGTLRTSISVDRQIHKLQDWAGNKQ
Experiment: In vitro Bradykinin receptor B2 antagonist activity by using rat uterus functional assay
How it was run: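 Uterine horns from female Sprague-Dawley rats primed with stilbesterol (100 μg/kg) 18 h earlier. Tissue held at 1 g tension in De Jalon's solution, 31 °C, aerated. […] Potency by Arunlakshana-Schild analysis.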

Question: With N=C(N)NCCCCC(=O)N1CCC[C@@H]1C(=O)N1C[C@@H](O)C[C@@H]1C(=O)NCC(=O)N[C@@H](Cc1cccs1)C(=O)N[C@@H](CO)C(=O)N1Cc2ccccc2C[C@@H]1C(=O)N(CC(=O)N[C@@H](CCCNC(=N)N)C(=O)O)C1CCCCC1 as the compound, how does the Kd read?
Answer: 22.4 nM
